Series [1] has as its system Homo sapiens. Nature of the series: Oral clearance in chronic hepatitis B virus infected patient assessed as (1-((2-amino-9H-purin-9-yl)methyl)cyclopropoxy)me at 60 mg, po administered as single dose by LC-MS analysis. Conditions: in vivo. Type of series: ADME, organism-based. The essentials:
(§1)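 Oral LB80380 was given once daily for 4 weeks to CHB patients. Plasma LB80331 was quantified by validated LC-MS/MS after protein precipitation, with stable-isotope internal standard, at baseline and steady state (weeks 2–4), 0–24 h postdose. Noncompartmental CL/F was calculated as dose (adjusted for LB80380/LB80331 molecular weights) divided by AUC (AUC0-∞ single dose; AUC0-24 steady state).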

Series [2] deals with Homo sapiens. In words: Half life in chronic hepatitis B virus infected patient assessed as (1-((2-amino-9H-purin-9-yl)methyl)cyclopropoxy)me at 240 mg, po qd for 4 weeks by LC-MS analysis. Type of series: ADME, organism-based. The conditions noted are these: in vivo, 672 h. The essentials:
(§2)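 CHB patients given LB80380 orally once daily for 4 weeks. Plasma was sampled on day 1 and at steady state (weeks 2–4), predose and 0.5, 1, 2, 3, 4, 6, 8 and 24 h postdose. LB80331 was measured by validated LC-MS/MS (LLOQ 5 ng/ml). Terminal-phase apparent t1/2 came from noncompartmental analysis and was flagged if extrapolated AUC exceeded 20% of AUC0-24.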

The subject of series [3] is Homo sapiens. In words: Half life in chronic hepatitis B virus infected patient assessed as (1-((2-amino-9H-purin-9-yl)methyl)cyclopropoxy)me at 240 mg, po administered as single dose by LC-MS analysis. Type of series: ADME, organism-based. The conditions noted are these: in vivo. The essentials:
as §2

Series [4] has as its system Liver. Nature of the series: Tmax in CD-1 mouse liver assessed as (1-((2-amino-9H-purin-9-yl)methyl)cyclopropoxy)me at 30 mg/kg, po administered as single dose by LC-MS analysis. Type of series: ADME, organism-based. Also on record: dose 30 mg/kg, route oral. The conditions noted are these: in vivo. In outline:
(§3)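 Male CD-1 mice received 30 mg/kg orally in 100% PEG 400. Plasma and snap-frozen liver were taken from 3 mice per time point at 1, 2, 4, 6, 10, 24 and 36 h. Samples were extracted with perchloric acid and neutralized with ammonium bicarbonate. Free LB80331/LB80317 was measured directly by LC-MS/MS; total, including di- and triphosphates, was measured after calf intestinal phosphatase treatment.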

Series [5] has as its system Homo sapiens. In words: Half life in chronic hepatitis B virus infected patient assessed as (1-((2-amino-9H-purin-9-yl)methyl)cyclopropoxy)me at 30 mg, po qd for 4 weeks by LC-MS analysis. The class given is ADME, organism-based. Conditions: in vivo, 672 h. The essentials:
as §2

Series [6] relates to Homo sapiens. Nature of the series: Ratio of AUC (0 to infinity) in high fat diet fed healthy human to AUC (0 to infinity) in fasted healthy human assessed as (1-((2-amino-9H-purin-9-yl)methyl)cyclopropoxy)me at 60 mg, po administered as single dose by LC-MS analysis. The conditions noted are these: in vivo.
Series [7] deals with Homo sapiens. Nature of the series: Tmax in chronic hepatitis B virus infected patient assessed as (1-((2-amino-9H-purin-9-yl)methyl)cyclopropoxy)me at 120 mg, po administered as single dose by LC-MS analysis. The class given is ADME, organism-based. The conditions noted are these: in vivo. In outline: (§4)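 Daily oral LB80380 was given to CHB patients over 4 weeks. Blood was drawn on day 1 and at steady state (weeks 2–4), predose and 0.5–24 h postdose. Plasma LB80331 (LLOQ 5 ng/ml) and LB80317 (LLOQ 10 ng/ml) were measured by LC-MS/MS after protein-precipitation extraction. Tmax was taken by noncompartmental analysis.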

The subject of series [8] is Homo sapiens. Nature of the series: Cmax in chronic hepatitis B virus infected patient assessed as (1-((2-amino-9H-purin-9-yl)methyl)cyclopropoxy)me at 120 mg, po qd for 4 weeks by LC-MS analysis. Details: dose 120 mg, route oral. Type of series: ADME, organism-based. Conditions: in vivo, 672 h. In outline: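 CHB patients, oral once daily for 4 weeks. Plasma sampled at steady state (weeks 2–4), predose and at 0.5, 1, 2, 3, 4, 6, 8 and 24 h postdose. LB80331 measured by validated LC-MS/MS (LLOQ 5 ng/ml) after protein precipitation with a stable-isotope internal standard. Cmax by noncompartmental analysis.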

In series [9] the test system is Plasma. Nature of the series: Tmax in CD-1 mouse plasma assessed as (1-((2-amino-9H-purin-9-yl)methyl)cyclopropoxy)me at 30 mg/kg, po administered as single dose by LC-MS analysis. Also on record: dose 30 mg/kg, route oral. Type of series: ADME, organism-based. The conditions noted are these: in vivo. In outline: as §3
In series [10] the test system is Homo sapiens. Nature of the series: Oral clearance in chronic hepatitis B virus infected patient assessed as (1-((2-amino-9H-purin-9-yl)methyl)cyclopropoxy)me at 30 mg, po qd for 4 weeks by LC-MS analysis. Type of series: ADME, organism-based. Conditions: in vivo, 672 h. In outline:
as §1

Series [11] concerns Liver. In words: Cmax in CD-1 mouse liver assessed as di- and triphosphates of (1-((2-amino-9H-purin-9-yl)methyl)cyclopropoxy)me at 30 mg/kg, po administered as single dose by LC-MS analysis. Type of series: ADME, organism-based. Details: dose 30 mg/kg, route oral. Conditions: in vivo. In outline: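 Male CD-1 mice given a single oral dose in 100% PEG 400. Samples extracted with perchloric acid and neutralized with ammonium bicarbonate. One aliquot assayed for the free analyte; the other treated with calf intestinal phosphatase to give the total including di-/triphosphates. Analysis by LC-MS/MS.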

Series [12] concerns Homo sapiens. Nature of the series: Cmax in chronic hepatitis B virus infected patient assessed as (1-((2-amino-9H-purin-9-yl)methyl)cyclopropoxy)me at 60 mg, po administered as single dose by LC-MS analysis. Type of series: ADME, organism-based. Details: dose 60 mg, route oral. The conditions noted are these: in vivo. In outline:
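CHB patients (HBsAg/HBeAg positive), six per dose cohort, given a first oral dose on day 1. Plasma sampled at baseline. Analysis by validated LC-MS/MS after protein precipitation with a stable-isotope internal standard; LLOQ 5 ng/ml for LB80331. Noncompartmental analysis gives Cmax and AUC0-∞.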

In series [13] the test system is Homo sapiens. Nature of the series: Tmax in chronic hepatitis B virus infected patient assessed as (1-((2-amino-9H-purin-9-yl)methyl)cyclopropoxy)me at 120 mg, po qd for 4 weeks by LC-MS analysis. The class given is ADME, organism-based. Conditions: in vivo, 672 h. The essentials:
as §4

Series [14] deals with Homo sapiens. In words: Cmax in fasted healthy human assessed as (1-((2-amino-9H-purin-9-yl)methyl)cyclopropoxy)me at 60 mg, po administered as single dose by LC-MS analysis. Also on record: dose 60 mg, route oral. The conditions noted are these: in vivo. Type of series: ADME, organism-based. In outline: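 Healthy subjects given a single oral dose after an overnight fast or after a high-fat breakfast. Plasma LB80331 measured by validated LC-MS/MS (LLOQ 5 ng/ml) after protein precipitation. Cmax by noncompartmental analysis.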

For series [15], the system named is Homo sapiens. Nature of the series: Tmax in chronic hepatitis B virus infected patient assessed as (1-((2-amino-9H-purin-9-yl)methyl)cyclopropoxy)me at 60 mg, po administered as single dose by LC-MS analysis. Type of series: ADME, organism-based. Conditions: in vivo. In outline:
as §4

Usually CL/F stands for the apparent clearance, not corrected for the fraction that reaches the circulation. What is called Tmax is the time from dosing to the highest level. Usually Cmax stands for the peak of the concentration-time curve.

As to `Nc1ncc2ncn(CC3(OCP(=O)(O)O)CC3)c2n1` [BESIFOVIR], the CL/F worked out at 244 mL/min in series [1] and 289 mL/min in series [10]. In addition, the t1/2 in series [2] came out at 3.3 h; in [3] it was 3 h; in [5], 2.5 h. In addition, the Tmax in series [4] stood at 1 h; in series [7] it was 2 h; in series [9], 1 h; in series [13], 1 h; in series [15], 2 h. Also, the “Ratio AUC” value in series [6] came out at 1.1. In addition, the Cmax in [8] is 696 ng/mL; in [11], 17 µM; in series [12] it was 397 ng/mL; in series [14] it was 286 ng/mL.

Source of the values: ChEMBL document CHEMBL1649179, “Pharmacokinetics of LB80331 and LB80317 following oral administration of LB80380, a new antiviral agent for chronic hepatitis B (CHB), in healthy adult subjects, CHB patients, and mice” (Antimicrob Agents Chemother, 2009).
